Here are results for eleven molecules from publication PMC9178606 (ACS Omega, 2022).

The target of one assay is T1, α-amylase (Homo sapiens, UniProt P04746).
T1 sequence (P04746 16-511): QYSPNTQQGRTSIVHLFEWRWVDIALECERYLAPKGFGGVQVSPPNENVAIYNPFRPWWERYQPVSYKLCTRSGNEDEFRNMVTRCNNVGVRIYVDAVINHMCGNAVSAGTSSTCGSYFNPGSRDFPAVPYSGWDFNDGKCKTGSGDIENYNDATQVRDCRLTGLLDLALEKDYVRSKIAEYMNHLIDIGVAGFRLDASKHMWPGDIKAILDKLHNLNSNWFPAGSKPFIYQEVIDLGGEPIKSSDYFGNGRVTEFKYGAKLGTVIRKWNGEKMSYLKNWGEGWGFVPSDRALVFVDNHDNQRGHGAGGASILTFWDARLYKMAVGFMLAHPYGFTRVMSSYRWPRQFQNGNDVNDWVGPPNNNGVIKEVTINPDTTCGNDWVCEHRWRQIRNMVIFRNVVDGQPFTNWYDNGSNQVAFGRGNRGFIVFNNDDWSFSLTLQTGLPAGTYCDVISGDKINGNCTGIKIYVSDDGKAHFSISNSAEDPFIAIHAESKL
Description: In vitro α-amylase inhibitory activity. The format is biochemical. A digest of the protocol:
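Labtest amylase substrate (diluted 1:1 in water) added; first read at 620 nm after 8 min. Final read after another 5 min at 37 °C. Inhibition calculated from the change between initial and final absorbance relative to control; IC50 from standard curve.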

The target in a further assay is T2, hsPLA2-G-V (Homo sapiens, UniProt P39877).
T2 sequence (P39877 21-138): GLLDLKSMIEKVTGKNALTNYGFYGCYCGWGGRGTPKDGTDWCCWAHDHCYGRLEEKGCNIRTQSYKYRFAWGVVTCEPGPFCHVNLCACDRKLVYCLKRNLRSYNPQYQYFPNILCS
Description: Anti-phospholipases colorimetric assay, hsPLA2-G-V. Type of assay: biochemical. A digest of the protocol: (§1)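 Test compound solutions (5−50 μg/mL) mixed with hsPLA2 solution (20 μg/mL, stock) and held 20 min at room temperature. Substrate added: 3.5 mM lecithin, 10 mM CaCl2, 3 mM sodium taurodeoxycholate, 100 mM NaCl, 0.055 mM phenol red, pH 7.6. Hydrolysis followed at 558 nm for 5 min. Percent inhibition taken against a no-compound control; IC50 from standard calibration curves.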

The target in a further assay is T3, hsPLA2-G-X (Homo sapiens, UniProt O15496).
T3 sequence (O15496 43-165): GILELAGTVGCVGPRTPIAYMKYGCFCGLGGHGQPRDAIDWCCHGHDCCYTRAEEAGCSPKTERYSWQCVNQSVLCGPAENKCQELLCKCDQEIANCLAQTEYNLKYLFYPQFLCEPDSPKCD
Description: Anti-phospholipases colorimetric assay, hsPLA2-G-X. Type of assay: biochemical. A digest of the protocol:
as §1

The subject of another assay is LoVo cells. Description: Cytotoxicity assay. The format is cell-based. Particulars: Homo sapiens, 24 h; for viability at 200 µg/mL: read-out: % of Viable cells, LoVo cell line of CRC; for IC50: read-out: IC50 LoVo cell line of CRC. Put shortly: (§2)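 Cells exposed 24 h at 37 °C in 5% CO2 to test compound (final 25, 50, 75, 100, 200, 400 μg/mL) in DMEM with 10% FBS. Lactate dehydrogenase released into supernatant measured by end-point assay, OD 550 nm. Viability expressed as percent of medium-only control; 0.1% Triton X-100 was the positive control. Single-point viability at 200 μg/mL, mean ± SD (n = 2). IC50 from viability-versus-concentration plot.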

The test system of another assay is HCT-116 cells. Nature of the assay: Cytotoxicity assay. The format is cell-based. Conditions: Homo sapiens, HCT-116, 24 h, read-out: IC50 HCT-116 cell line of CRC. A digest of the protocol:
as §2

The target of another assay is cathepsin-B (Homo sapiens, UniProt P07858). Description: Anti-proteases assay. Type of assay: biochemical. A digest of the protocol:
(§3)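 Enzyme preincubated with test compound (5−75 μg/mL) for 15 min at 37 °C, then 1% casein substrate added for 30 min at 37 °C. Reaction stopped with 5% trichloroacetic acid and centrifuged (12,000 rpm, 15 min). Filtrate absorbance read at 280 nm. Percent inhibition taken against control; IC50 from standard curve. Protease inhibitor cocktail was the positive control.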

The target in another assay is α-glucosidase (Saccharomyces cerevisiae, UniProt P53341). Nature of the assay: In vitro α-glucosidase inhibitory activity. Type of assay: biochemical, Saccharomyces cereviseae.
In the next assay the target is xanthine oxidoreductase (Bos taurus, UniProt P80457). Nature of the assay: In vitro xanthine oxidoreductase inhibitory activity. Type of assay: biochemical.
The target of a further assay is T4, hsPLA2-G-IIA (Homo sapiens, UniProt P14555).
T4 sequence (P14555 21-144): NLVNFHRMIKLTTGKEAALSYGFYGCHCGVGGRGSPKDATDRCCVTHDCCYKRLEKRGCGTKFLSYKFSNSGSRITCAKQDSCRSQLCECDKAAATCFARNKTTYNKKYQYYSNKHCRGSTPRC
Nature of the assay: Anti-phospholipases colorimetric assay, hsPLA2-G-IIA. The format is biochemical.

For another assay, the target named is thrombin (Homo sapiens, UniProt P00734). Description: Anti-proteases assay. The format is biochemical.
For another assay, the target named is T5, trypsin (Bos taurus, UniProt P00760).
T5 sequence (P00760 24-246): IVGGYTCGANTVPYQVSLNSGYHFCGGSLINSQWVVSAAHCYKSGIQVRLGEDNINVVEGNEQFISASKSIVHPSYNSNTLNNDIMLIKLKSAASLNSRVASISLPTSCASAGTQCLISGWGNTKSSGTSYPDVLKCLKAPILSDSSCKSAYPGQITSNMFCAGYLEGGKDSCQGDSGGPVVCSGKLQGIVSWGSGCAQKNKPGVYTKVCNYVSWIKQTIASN
Nature of the assay: Anti-proteases assay. Type of assay: biochemical. Put shortly:
as §3

A further assay addresses collagenase. Description: Anti-proteases assay. Conditions: mean of two determinations ± SD. Type of assay: biochemical. Put shortly: as §3

By IC50 is commonly meant the concentration that gives 50% inhibition.

α-glucosidase, sequence (P53341 whole entry): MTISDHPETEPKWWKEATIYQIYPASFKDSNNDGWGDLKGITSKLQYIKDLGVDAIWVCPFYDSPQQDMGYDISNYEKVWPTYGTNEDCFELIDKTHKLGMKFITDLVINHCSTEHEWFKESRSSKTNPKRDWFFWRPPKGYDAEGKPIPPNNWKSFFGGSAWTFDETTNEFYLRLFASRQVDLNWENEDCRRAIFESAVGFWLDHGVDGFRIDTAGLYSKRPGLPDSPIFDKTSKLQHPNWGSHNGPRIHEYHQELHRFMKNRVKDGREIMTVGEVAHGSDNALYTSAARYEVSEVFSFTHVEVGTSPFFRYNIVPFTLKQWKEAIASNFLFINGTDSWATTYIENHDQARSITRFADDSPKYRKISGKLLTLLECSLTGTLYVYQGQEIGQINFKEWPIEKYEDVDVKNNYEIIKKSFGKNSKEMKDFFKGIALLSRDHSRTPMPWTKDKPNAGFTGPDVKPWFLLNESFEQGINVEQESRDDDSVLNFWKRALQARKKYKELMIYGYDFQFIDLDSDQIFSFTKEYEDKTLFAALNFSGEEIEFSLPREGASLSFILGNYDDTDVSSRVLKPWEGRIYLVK
xanthine oxidoreductase, sequence (P80457 2-1332 limits assumed): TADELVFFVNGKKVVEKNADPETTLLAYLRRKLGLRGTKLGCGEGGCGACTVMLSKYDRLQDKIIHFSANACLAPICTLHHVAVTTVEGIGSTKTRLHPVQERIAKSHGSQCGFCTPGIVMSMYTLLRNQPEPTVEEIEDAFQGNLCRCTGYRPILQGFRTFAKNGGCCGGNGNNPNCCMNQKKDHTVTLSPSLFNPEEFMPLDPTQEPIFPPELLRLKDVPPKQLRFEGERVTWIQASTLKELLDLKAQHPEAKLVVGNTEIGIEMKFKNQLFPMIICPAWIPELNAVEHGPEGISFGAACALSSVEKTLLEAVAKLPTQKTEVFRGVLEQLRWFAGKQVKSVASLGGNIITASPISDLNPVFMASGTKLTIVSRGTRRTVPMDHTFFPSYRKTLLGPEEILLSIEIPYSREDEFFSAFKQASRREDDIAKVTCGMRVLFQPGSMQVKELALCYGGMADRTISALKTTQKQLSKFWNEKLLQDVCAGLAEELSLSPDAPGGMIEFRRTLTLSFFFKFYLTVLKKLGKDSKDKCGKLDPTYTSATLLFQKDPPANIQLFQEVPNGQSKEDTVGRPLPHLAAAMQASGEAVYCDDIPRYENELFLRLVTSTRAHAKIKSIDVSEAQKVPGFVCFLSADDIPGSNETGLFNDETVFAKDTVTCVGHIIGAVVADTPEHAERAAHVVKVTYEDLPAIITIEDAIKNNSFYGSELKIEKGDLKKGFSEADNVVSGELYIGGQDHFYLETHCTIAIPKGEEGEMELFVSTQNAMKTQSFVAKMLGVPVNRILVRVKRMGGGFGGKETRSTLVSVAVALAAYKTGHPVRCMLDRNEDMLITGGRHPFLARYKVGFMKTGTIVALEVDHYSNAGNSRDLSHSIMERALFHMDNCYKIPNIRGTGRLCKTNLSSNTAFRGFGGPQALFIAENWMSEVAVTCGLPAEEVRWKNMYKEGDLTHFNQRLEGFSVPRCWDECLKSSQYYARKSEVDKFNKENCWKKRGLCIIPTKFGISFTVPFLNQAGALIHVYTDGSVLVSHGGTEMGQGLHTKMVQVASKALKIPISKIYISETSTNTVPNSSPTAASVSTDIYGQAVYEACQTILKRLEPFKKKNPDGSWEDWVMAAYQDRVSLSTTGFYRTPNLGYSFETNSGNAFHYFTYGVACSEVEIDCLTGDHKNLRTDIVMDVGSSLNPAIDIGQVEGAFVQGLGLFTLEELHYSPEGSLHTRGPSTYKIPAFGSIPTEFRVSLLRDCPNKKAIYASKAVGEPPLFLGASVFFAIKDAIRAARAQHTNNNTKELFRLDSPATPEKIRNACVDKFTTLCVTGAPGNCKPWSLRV

For `COc1cc(NCC(=O)Nn2c(C)nc3ccc(Cl)cc3c2=O)cc(OC)c1OC` [Compound 12, N-(6-Chloro-2-methyl-4-oxo-4H-quinazolin-3-yl)-2-(3,4,5-trimethoxyphenylamino)acetamide], the IC50 against α-amylase worked out at 401 ± 6.36 µM.

As for `COc1cc(/C=N/n2c(C)nc3ccc(Br)cc3c2=O)ccc1O` [Compound 3g, (E)-6-Bromo-3-[(4-hydroxy-3-methoxybenzylidene)amino]-2-methyl-3H-quinazolin-4-one], the IC50 against hsPLA2-G-V was 22.3 ± 0.92 µM; on hsPLA2-G-X, 14.5 ± 0.92 µM; in the assay with LoVo cells it was 206 ± 7.29 µM; with HCT-116 cells it was 285 ± 9.11 µM. Further, the viability at 200 µg/mL with LoVo cells is 16.8 ± 0.35%.

Consider `COc1ccc2cc(/C=N/n3c(C)nc4ccc(Br)cc4c3=O)ccc2c1` [Compound 3f, (E)-6-Bromo-3-[((6-methoxynaphthalen-2-yl)methylene)amino]-2-methylquinazolin-4(3H)-one], for which the half-maximal inhibitory concentration (IC50) is 132 µM against cathepsin-B, 310 ± 10 µM against α-amylase, 12.4 ± 0.83 µM at α-glucosidase and 7.34 ± 0.33 µM against xanthine oxidoreductase. Moreover, in the assay with LoVo cells, the viability at 200 µg/mL is 58 ± 4.24%.

At α-amylase, `Cc1nc2ccc(Br)cc2c(=O)n1/N=C/c1ccc(C(=O)O)cc1` [Compound 3b, (E)-4-[(6-Bromo-2-methyl-4-oxo-4H-quinazolin-3-ylimino)methyl]benzoic acid] returned an IC50 of 264 ± 11 µM.

Take `Cc1nc2ccc(Cl)cc2c(=O)n1NC(=O)CCl` [Compound 7b, 2-Chloro-N-(6-chloro-2-methyl-4-oxo-4H-quinazolin-3-yl)acetamide]: the IC50 against cathepsin-B is 31.5 µM; on hsPLA2-G-IIA, 127 ± 2.12 µM.

`O=c1c2ccccc2[nH]c(=S)n1-c1ccccc1` [Compound 9, 2-Mercapto-3-phenyl-3H-quinazolin-4-one] yielded an IC50 against hsPLA2-G-V of 151 ± 2.12 µM.

Take `O=c1c(O)c(-c2ccc(O)c(O)c2)oc2cc(O)cc(O)c12` [Quercetin, quercetin, reference compound]: at α-amylase, the IC50 worked out at 407 ± 2.83 µM.

For `Cc1nc2ccc(Cl)cc2c(=O)n1NC1=NC(=O)CS1` [Compound 8, 6-Chloro-2-methyl-3-(4-oxo-4,5-dihydrothiazol-2-ylamino)-3H-quinazolin-4-one], the IC50 is 0.729 µM on thrombin, 1.78 µM against trypsin, 319 ± 11.4 µM in the assay on LoVo cells and 449 ± 11.5 µM in the assay with HCT-116 cells. For the same molecule, the viability at 200 µg/mL in the assay with LoVo cells came to 13.5 ± 0.71%.

Turning to `Cc1nc2ccccc2c(=O)n1NC(=O)CSc1nc2ccccc2c(=O)n1-c1ccccc1` [Compound 10, N-(2-Methyl-4-oxo-4H-quinazolin-3-yl)-2-(4-oxo-3-phenyl-3,4-dihydroquinazolin-2-ylsulfanyl)acetamide], the half-maximal inhibitory concentration (IC50) against hsPLA2-G-IIA worked out at 13.8 ± 2.12 µM; on hsPLA2-G-V, 14.7 ± 0.42 µM; in the assay with LoVo cells, 273 ± 9.04 µM; with HCT-116 cells, 230 ± 9.04 µM. The viability at 200 µg/mL with LoVo cells worked out at 22 ± 1.41%.

With `COc1cc(/C=N/n2c(C)nc3ccc(C)cc3c2=O)cc([N+](=O)[O-])c1O` [Compound 3d, (E)-3-[(4-Hydroxy-3-methoxy-5-nitrobenzylidene)amino]-2,6-dimethylquinazolin-4(3H)-one], on collagenase, the “mean IC50 against Collagenase” value is on record as 57.83 ± 2.69 µg/mL. In addition, the IC50 against hsPLA2-G-X came to 21.4 ± 2.31 µM; against α-amylase, 375 ± 11.5 µM. Moreover, the viability at 200 µg/mL with LoVo cells was 90.5 ± 3.54%.

Turning to `COc1cc(/C=N/n2c(C)nc3ccc(Br)cc3c2=O)ccc1OCc1ccc(Cl)cc1` [Compound 5, (E)-6-Bromo-3-{[4-(4-chlorobenzyloxy)-3-methoxybenzylidene]amino}-2-methyl-3H-quinazolin-4-one], the IC50 is 358 ± 4.95 µM on α-amylase and 13.7 ± 1.41 µM against α-glucosidase.
